Fewer inactive variants are shown than the library holds.
B1: tRNA (parent)
chain: GUUCCGUUGGCGUAAUGGUAACGCGUCUCCCUCCUAAGGAGAAGACUGCGGGUUCGAGUCCCGUACGGAACG

Variants of: B1
Experiment: yeast fitness relative to wild type (ratio to wild type); higher = fitter; tRNA-Arg(CCU), competitive growth, 37 C, YPD
Outline: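 Amplicons of the tRNA-Arg(CCU) gene were sequenced, 100-nucleotide paired-end, from the start population and from each end population of a pooled yeast competition. The competition, in six parallel replicates, lasted 24 hours in YPD at 37°C. Fitness relative to wild type was calculated from changes in genotype frequencies. Genotypes had to have ≥ 100 starting reads, and estimates < 0.5 were set to 0.5.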

| Variant | yeast fitness |
| --- | --- |
| GUUCCGUUGGCGUAAUGGUAACGCGUCUCCCUCCUAAGGAGACGAUUGCGGGUUCGAGUCCCGUACGGAACG | 1.03 |
| GUUCCGUUGGCGUAAUGGUAACGCGUCUCCCUCCUAAGGAGAUGACUGCCGGUUCGAGUCCCGUCCGGAACG | 0.556 |
| GUUCCGUUGGCGUAAUGGUAACGCGUCUCCCUCCUAAGGAGAGGACUGCGGGUUCGAGUCCCGUAGGGAACG | 0.699 |
| GUUCCGUUGGCGUAAUGGUAACGCGUCUCCCUCCUAAGGAGAGGACUGCGGGUUCGAGUCCCGUAUGGAACG | 0.887 |
| GUUCCGUUGGCGUAAUGGUAACGCGUCUCCCUCCUAAGGAGAGGACUGCGGGUUCGGGUCCCGUACGGAACG | 0.924 |
| GUUCCGUUGGCGUAAUGGUAACGCGUCUCCCUCCUAAGGAGAUGACUGCGGGUUCCAGUCCCGUACGGAACG | 0.702 |
| GUUCCGUUGGCGUAAUGGUAACGCGUCUCCCUCCUAAGGAGAGGACUGCGGGCUUGAGUCCCGUACGGAACG | 0.561 |
| GUUCCGUUGGCGUAAUGGUAACGCGUCUCCCUCCUAAGGAGAUGACUGCGGGUUCGAGUCCCCUACGGAUCG | 0.54 |
| GUUCCGUUGGCGUAAUGGUAACGCGUCUCCCUCCUAAGGAGACGAAUCCGGGUUCGAGUCCCAUACGGAACG | 0.62 |
| GUUCCGUUGGCGUAAUGGUAACGCGUCUCCCUCCUAAGGAGAUGACUGCAGUUUCGAGUCCCGUACGGCACG | ≤ 0.5 |
| GUUCCGUUGGCGUAAUGGUAACGCGUCUCCCUCCUAAGGAGAUAAAUGCGGGUUCGAGUCCCGUACGGAACG | 0.654 |
| GUUCCGUUGGCGUAAUGGUAACGCGUCUCCCUCCUAAGGAGAGGACCGCGGGUUCGAGUCCCGUUCGGAACG | 0.668 |
| GUUCCGUUGGCGUAAUGGUAACGCGUCUCCCUCCUAAGGAGAUGACUGCGGGUUAGAGUCCCGUUCGGAACG | 0.515 |
| GUUCCGUUGGCGUAAUGGUAACGCGUCUCCCUCCUAAGGAGAGGACUGCGAGUUCGAGUCCCGUACGGCACG | ≤ 0.5 |
| GUUCCGUUGGCGUAAUGGUAACGCGUCUCCCUCCUAAGGAGAUGACUGGGGGUUCGAGUCCCGUACGGCACG | 0.512 |
| GUUCCGUUGGCGUAAUGGUAACGCGUCUCCCUCCUAAGGAGACGACUGCGGGUUCGAGUCCCUUACGGAACG | 0.638 |
| GUUCCGUUGGCGUAAUGGUAACGCGUCUCCCUCCUAAGGAGAUGACUGCGGGUUCGAGUCCCGUAAGGAACG | 0.619 |
| GUUCCGUUGGCGUAAUGGUAACGCGUCUCCCUCCUAAGGAGUAGACUGCGGGCUCGAGUCCCGUACGGAACG | 0.732 |
| GUUCCGUUGGCGUAAUGGUAACGCGUCUCCCUCCUAAGGAGACGACUGCGGGUUCAAGUCCCGUACGGAACG | 0.949 |
| GUUCCGUUGGCGUAAUGGUAACGCGUCUCCCUCCUAAGGAGAAAGCUGCGCGUUCGAGUCCCGUACGGAACG | ≤ 0.5 |
| GUUCCGUUGGCGUAAUGGUAACGCGUCUCCCUCCUAAGGAGACGACUGCGGGUUCGAGUCCGGUACGGAACG | 0.76 |
| GUUCCGUUGGCGUAAUGGUAACGCGUCUCCCUCCUAAGGAGAGGACUGCGGGUUCGAGUGCCGUACGGAACG | 0.734 |
| GUUCCGUUGGCGUAAUGGUAACGCGUCUCCCUCCUAAGGAGAUGACUGCGGGUUCGAGUCCAGUUUGGAACG | ≤ 0.5 |
| GUUCCGUUGGCGUAAUGGUAACGCGUCUCCCUCCUAAGGAGAGGACUGCGGGUUCGAGUUCUGUAUGGACCG | ≤ 0.5 |
| GUUCCGUUGGCGUAAUGGUAACGCGUCUCCCUCCUAAGGAGAUGACUGCGGGUUCGAGUCCCGUGCGGAACG | 1.01 |

| Variant | yeast fitness |
| --- | --- |
| GUUCCGUUGGCGUAAUGGUAACGCGUCUCCCUCCUAAGGAGACGACUGCGGGUUCGAGUCCCGUACGGAGCG | 1.05 |
| GUUCCGUUGGCGUAAUGGUAACGCGUCUCCCUCCUAAGGAGACGACUGCGGGUUCGAGUCCCGUACGGCACG | 1.04 |
| GUUCCGUUGGCGUAAUGGUAACGCGUCUCCCUCCUAAGGAGACGACUGCGGGUUCGAGUCCCGUACGGUACG | 1.12 |
| GUUCCGUUGGCGUAAUGGUAACGCGUCUCCCUCCUAAGGAGACGACUGCGGGUUCGAGUCCCGGACGGAACG | 0.618 |
| GUUCCGUUGGCGUAAUGGUAACGCGUCUCCCUCCUAAGGAGACGACUGCGGGUUCGAGUCCAGUACGGCACG | 0.633 |
| GUUCCGUUGGCGUAAUGGUAACGCGUCUCCCUCCUAAGGAGAUGACUGCGGGUUCCAGUCACGUACGGAACG | ≤ 0.5 |
| GUUCCGUUGGCGUAAUGGUAACGCGUCUCCCUCCUAAGGAGACGACUGCGGGUUCGAGUCGCGUACGGAACG | 0.66 |
| GUUCCGUUGGCGUAAUGGUAACGCGUCUCCCUCCUAAGGAGAGGACUGCGGGUUCGAGUCCCGUACGAAACG | 0.873 |
| GUUCCGUUGGCGUAAUGGUAACGCGUCUCCCUCCUAAGGAGACCACUGCGGGUUGGAGUCCUGUAUGGAACG | ≤ 0.5 |
| GUUCCGUUGGCGUAAUGGUAACGCGUCUCCCUCCUAAGGAGACGACUGGGGGUUCGGGUCCCGUACGGAACG | 0.591 |
| GUUCCGUUGGCGUAAUGGUAACGCGUCUCCCUCCUAAGGAGAGGACUGCGGGUUCGACUCCCGUACGGAACG | 0.855 |
| GUUCCGUUGGCGUAAUGGUAACGCGUCUCCCUCCUAAGGAGUAGACUGCGGCUUCGAGUCCCGUACGGAACG | 0.694 |
| GUUCCGUUGGCGUAAUGGUAACGCGUCUCCCUCCUAAGGAGACGACUACGGGUUCGACUCCCGUACGGAACG | 0.689 |
| GUUCCGUUGGCGUAAUGGUAACGCGUCUCCCUCCUAAGGAGAUGACUGCGCGUUCGCGUGCCGUACAGAACG | 0.663 |
| GUUCCGUUGGCGUAAUGGUAACGCGUCUCCCUCCUAAGGAGUAGACCGCGGGUUCGAGUCCUGUACGGAACG | 0.628 |
| GUUCCGUUGGCGUAAUGGUAACGCGUCUCCCUCCUAAGGAGAGGGCUGCGGGUUCGAGUCCCGUACGGAGCG | 0.532 |
| GUUCCGUUGGCGUAAUGGUAACGCGUCUCCCUCCUAAGGAGAGGACUGCGGGUUCAAGUCCCGUAUGUAACG | 0.557 |
| GUUCCGUUGGCGUAAUGGUAACGCGUCUCCCUCCUAAGGAGACGACUGCGGGUUCGAGUCCCGUACAGAACG | 0.685 |
| GUUCCGUUGGCGUAAUGGUAACGCGUCUCCCUCCUAAGGAGACGACUGCGGGUUCGAGUCCCGUACCGAACG | 0.867 |
| GUUCCGUUGGCGUAAUGGUAACGCGUCUCCCUCCUAAGGAGAUGACUGCGGGUUCAGGUCCCGUACGGAACG | 0.691 |
| GUUCCGUUGGCGUAAUGGUAACGCGUCUCCCUCCUAAGGAGAUGACUGCGGGUUCAAGUCCCGUAGGGAACG | 0.553 |
| GUUCCGUUGGCGUAAUGGUAACGCGUCUCCCUCCUAAGGAGAUGACUGCGGGUUCGAGUCACGUACGGAACG | 0.764 |
| GUUCCGUUGGCGUAAUGGUAACGCGUCUCCCUCCUAAGGAGACGACUGCGGGUUCGAGUCCCGUAUGGAACG | 0.948 |
| GUUCCGUUGGCGUAAUGGUAACGCGUCUCCCUCCUAAGGAGUAGACUGCGGAUUCGAGUCCCGUACUGAACG | 0.783 |
| GUUCCGUUGGCGUAAUGGUAACGCGUCUCCCUCCUAAGGAGACGACUGAGGGUUCGAGUCCCGUCCGGAACG | ≤ 0.5 |

| Variant | yeast fitness |
| --- | --- |
| GUUCCGUUGGCGUAAUGGUAACGCGUCUCCCUCCUAAGGAGACAACUGCGGGUUCGAGACCCGUACGGAACG | 0.593 |
| GUUCCGUUGGCGUAAUGGUAACGCGUCUCCCUCCUAAGGAGUAGACUGCGGGUUCAAGUCCCCUACGGAACG | ≤ 0.5 |
| GUUCCGUUGGCGUAAUGGUAACGCGUCUCCCUCCUAAGGAGACGACAGCGGGUUCGAGUCCCGUACGGAACG | 0.732 |
| GUUCCGUUGGCGUAAUGGUAACGCGUCUCCCUCCUAAGGAGACGACUGCGGGUUCAAGUCACGUACGGAACG | 0.525 |
| GUUCCGUUGGCGUAAUGGUAACGCGUCUCCCUCCUAAGGAGAGGACUGCCGGUUCGAGUCCCGUACGGAACG | 0.728 |
| GUUCCGUUGGCGUAAUGGUAACGCGUCUCCCUCCUAAGGAGACGACUGCGGGUUCGAGUCCCGUACGUAACG | 0.868 |
| GUUCCGUUGGCGUAAUGGUAACGCGUCUCCCUCCUAAGGAGACGACUGUGGGUUCGAGUCCCGUACGGAACG | 0.964 |
| GUUCCGUUGGCGUAAUGGUAACGCGUCUCCCUCCUAAGGAGUAGACUGCGGGUUCGAGUCCCAUGCGGAACG | 0.572 |
| GUUCCGUUGGCGUAAUGGUAACGCGUCUCCCUCCUAAGGAGACGACUGCGGGUUCGAAUCCCGUACGGAACG | 0.944 |
| GUUCCGUUGGCGUAAUGGUAACGCGUCUCCCUCCUAAGGAGAUGACUGCGGGUACGAGUCCCGUACGGAACG | 0.683 |
| GUUCCGUUGGCGUAAUGGUAACGCGUCUCCCUCCUAAGGAGAUGACUGCGGGUCCGAGUCCCGUACGGAACG | 0.92 |
| GUUCCGUUGGCGUAAUGGUAACGCGUCUCCCUCCUAAGGAGAUGACUGCGGGUUAGAGUCCCGUUCGGAGCG | 0.56 |
| GUUCCGUUGGCGUAAUGGUAACGCGUCUCCCUCCUAAGGAGAAAACUGCGGGUUCGGGUCCCGUACGGAACG | 0.688 |
| GUUCCGUUGGCGUAAUGGUAACGCGUCUCCCUCCUAAGGAGAUGACUGCGAGUUCGAGUCCCGUACGGAACG | 1 |
| GUUCCGUUGGCGUAAUGGUAACGCGUCUCCCUCCUAAGGAGAUGAAUGCGGGUUCGAGUCCCGUCCGGAACG | 0.688 |
| GUUCCGUUGGCGUAAUGGUAACGCGUCUCCCUCCUAAGGAGUACACUGCGGGUACGAGUCCCGUAUAGAACG | ≤ 0.5 |
| GUUCCGUUGGCGUAAUGGUAACGCGUCUCCCUCCUAAGGAGAUGACUGCGCGUUCGAGUCGCGUACGGAACG | 0.593 |
| GUUCCGUUGGCGUAAUGGUAACGCGUCUCCCUCCUAAGGAGAUGACCGCGGGUUAGAGUCCCGUACGGAACG | ≤ 0.5 |
| GUUCCGUUGGCGUAAUGGUAACGCGUCUCCCUCCUAAGGAGAUGACCGCGGGUUGGAGUCCCGUACGGAACG | ≤ 0.5 |
| GUUCCGUUGGCGUAAUGGUAACGCGUCUCCCUCCUAAGGAGACGUCUGCGGGUUCGAGUCAUGUAUGGAACG | ≤ 0.5 |
| GUUCCGUUGGCGUAAUGGUAACGCGUCUCCCUCCUAAGGAGAUGACUGGGGGUUGGAGUCCCGUACGGAACG | 0.988 |
| GUUCCGUUGGCGUAAUGGUAACGCGUCUCCCUCCUAAGGAGAUGACUGCGGGUUCGAGCCCCGUACGGAACG | 1.02 |
| GUUCCGUUGGCGUAAUGGUAACGCGUCUCCCUCCUAAGGAGACGGCUGCGGGUUCGACUCCCGUACGGAACG | 0.685 |
| GUUCCGUUGGCGUAAUGGUAACGCGUCUCCCUCCUAAGGAGACGACUGCGGGAUCGAGUCCCGUACGGAACG | 0.662 |
| GUUCCGUUGGCGUAAUGGUAACGCGUCUCCCUCCUAAGGAGACGACUGCGGGUUCGAGUCCCGCACGGACCG | 0.989 |

Reference: the RNAGym collection of RNA variant scans (doi:10.1126/science.aae0568)
